ChEMBL document CHEMBL1149190, “Generation of new protein kinase inhibitors utilizing cytochrome p450 mutant enzymes for indigoid synthesis” (J Med Chem, 2004)

Legend:
[1] = molecular target: Cyclin-dependent kinase 5/CDK5 activator 1 (Homo sapiens, UniProt Q00535); assay: Inhibition of Cyclin-dependent kinase 5-p35nck5a; type: protein-complex assay
Outline: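 Recombinant CDK5 and p25 (truncated p35), each expressed in E. coli as a GST fusion and glutathione-agarose purified, mixed in equal amounts. Read by P81 filter capture and scintillation counting. Expressed as % of uninhibited activity. Duplicates; IC50 determined.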

[2] = molecular target: Cyclin-dependent kinase 1/cyclin B (Marthasterias glacialis); assay: Inhibition of Cyclin-dependent kinase 1-cyclin B of M-phase Marthasterias glacialis oocytes
[3] = molecular target: T1, Glycogen synthase kinase-3 (Homo sapiens, UniProt P49840+P49841); assay: Inhibition of porcine GSK-3-alpha/beta kinase; type: protein assay, Sus scrofa; conditions: target entry is the homologue from another species
Outline: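 Porcine brain GSK-3α/β, purified on immobilized axin and diluted 1/100 in 1 mg/mL BSA with 10 mM DTT. Substrate GS-1 phosphopeptide in buffer A (Tris-HCl pH 7.5, MgCl2, EGTA, DTT, heparin) with 15 µM [γ-33P]ATP, 30 min at 30 °C. Read by P81 filter binding and scintillation counting. Duplicates; IC50 as % of control activity.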

[4] = molecular target: T2, Cyclin-dependent kinase 5/CDK5 activator 1 (Homo sapiens) (UniProt Q00535+Q15078); assay: Residual Cyclin-dependent kinase 5-p35nck5a activity with L240C/N297Q mutant cytochrome P450 2A6 extract; type: protein-complex assay
Outline: (§1)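 The indole was fed to E. coli expressing the P450 2A6 variant with NADPH-P450 reductase, grown 42 h at 30 °C. Extract in DMSO (0.3 µL) was added to the CDK5/p25 histone H1 assay: buffer C, 15 µM [γ-33P]ATP, 30 °C. Residual activity given as % of a DMSO-only control. Means of duplicates.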

[5] = molecular target: T1, Glycogen synthase kinase-3; assay: (§2) Residual porcine GSK-3-alpha/beta kinase activity with L240C/N297Q mutant cytochrome P450 2A6 extract; type: protein assay; set-up: concentration or dose not given beside the values; conditions: Sus scrofa; target entry is the homologue from another species
Outline: (§3)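 E. coli expressing the P450 2A6 variant plus reductase were grown 42 h at 30 °C with the indole added. DMSO extract (0.3 µL) was tested on axin-purified porcine GSK-3α/β with GS-1 peptide in buffer A, 15 µM [γ-33P]ATP, 30 °C. Residual activity given as % of a DMSO control. Means of duplicates.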

[6] = molecular target: T1, Glycogen synthase kinase-3; assay: (§4) Residual porcine GSK-3-alpha/beta kinase activity with L240C mutant cytochrome P450 2A6 extract; type: protein assay; conditions: Sus scrofa; target entry is the homologue from another species; outline: as §3
[7] = molecular target: T2, Cyclin-dependent kinase 5/CDK5 activator 1 (Homo sapiens); assay: Residual Cyclin-dependent kinase 5-p35nck5a activity with L240C-mutant cytochrome P450 2A6 extract; type: protein-complex assay
[8] = molecular target: T1, Glycogen synthase kinase-3; assay: as §2; type: protein assay; conditions: Sus scrofa; target entry is the homologue from another species; outline: as §3
[9] = molecular target: T2, Cyclin-dependent kinase 5/CDK5 activator 1 (Homo sapiens); assay: Residual Cyclin-dependent kinase 5-p35nck5a activity with wild-type cytochrome P450 2A6 extract; type: protein-complex assay; outline: as §1
[10] = molecular target: T1, Glycogen synthase kinase-3; assay: Residual porcine GSK-3-alpha/beta kinase activity with wild-type cytochrome P450 2A6 extract; type: protein assay; conditions: Sus scrofa, target entry is the homologue from another species; outline: as §3
[11] = molecular target: T1, Glycogen synthase kinase-3; assay: as §4; type: protein assay; conditions: Sus scrofa; target entry is the homologue from another species; remark: listed apart in the source
Outline: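 GSK-3α/β from porcine brain, purified on immobilized axin and diluted 1/100, assayed in buffer A with GS-1 peptide substrate and 15 µM [γ-33P]ATP for 30 min at 30 °C. Phosphate incorporation read on P81 filters by scintillation counting. Bacterial extract in DMSO added; residual activity given as % of DMSO control, mean of duplicates.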

T1 sequence (P49840 whole entry, looked up): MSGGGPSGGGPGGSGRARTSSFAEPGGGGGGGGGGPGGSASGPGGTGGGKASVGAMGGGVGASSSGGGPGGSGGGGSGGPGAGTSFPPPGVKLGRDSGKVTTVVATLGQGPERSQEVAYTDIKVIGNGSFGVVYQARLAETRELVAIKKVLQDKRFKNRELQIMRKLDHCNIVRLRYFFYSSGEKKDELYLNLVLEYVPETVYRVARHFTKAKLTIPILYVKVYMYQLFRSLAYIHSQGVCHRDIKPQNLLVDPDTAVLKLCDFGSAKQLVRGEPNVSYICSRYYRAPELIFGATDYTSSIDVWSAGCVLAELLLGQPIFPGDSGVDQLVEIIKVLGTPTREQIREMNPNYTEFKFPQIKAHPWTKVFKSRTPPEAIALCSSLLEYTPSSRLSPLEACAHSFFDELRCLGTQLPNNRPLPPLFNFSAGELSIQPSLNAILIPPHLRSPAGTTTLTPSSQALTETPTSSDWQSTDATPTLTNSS
T1 sequence (P49841 whole entry, looked up): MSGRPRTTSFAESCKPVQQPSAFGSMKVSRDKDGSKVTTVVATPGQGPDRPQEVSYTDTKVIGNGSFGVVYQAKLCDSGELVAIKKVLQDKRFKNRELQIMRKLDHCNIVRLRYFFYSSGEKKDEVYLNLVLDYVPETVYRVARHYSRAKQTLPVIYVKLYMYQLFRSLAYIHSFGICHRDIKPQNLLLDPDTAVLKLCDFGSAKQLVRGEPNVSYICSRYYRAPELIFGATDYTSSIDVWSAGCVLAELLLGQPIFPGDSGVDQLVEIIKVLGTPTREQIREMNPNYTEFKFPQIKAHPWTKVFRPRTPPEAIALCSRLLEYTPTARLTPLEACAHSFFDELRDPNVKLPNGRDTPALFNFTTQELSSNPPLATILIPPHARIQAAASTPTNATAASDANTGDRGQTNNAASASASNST
T2 sequence (Q00535 whole entry): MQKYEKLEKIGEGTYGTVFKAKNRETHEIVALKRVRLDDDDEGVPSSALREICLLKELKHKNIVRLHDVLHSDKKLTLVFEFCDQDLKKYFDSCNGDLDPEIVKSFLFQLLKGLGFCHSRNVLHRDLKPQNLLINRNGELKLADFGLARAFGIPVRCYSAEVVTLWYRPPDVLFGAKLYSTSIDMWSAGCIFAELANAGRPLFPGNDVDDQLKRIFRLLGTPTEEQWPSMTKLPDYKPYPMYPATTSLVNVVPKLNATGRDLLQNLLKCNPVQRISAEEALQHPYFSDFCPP
T2 sequence (Q15078 99-307 partner limits assumed): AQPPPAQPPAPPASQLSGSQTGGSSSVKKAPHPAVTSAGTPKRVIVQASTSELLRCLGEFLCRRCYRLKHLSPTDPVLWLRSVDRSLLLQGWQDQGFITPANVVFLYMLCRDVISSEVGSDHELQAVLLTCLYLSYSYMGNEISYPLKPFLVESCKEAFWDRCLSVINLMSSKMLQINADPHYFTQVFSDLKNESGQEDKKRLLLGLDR
Chain of Cyclin-dependent kinase 5/CDK5 activator 1 (Q00535 whole entry, the tested form may be a part): as the sequence (Q00535 whole entry) above
Chain of Cyclin-dependent kinase 5/CDK5 activator 1 (Q15078 whole entry, further chain, the tested form may be a part): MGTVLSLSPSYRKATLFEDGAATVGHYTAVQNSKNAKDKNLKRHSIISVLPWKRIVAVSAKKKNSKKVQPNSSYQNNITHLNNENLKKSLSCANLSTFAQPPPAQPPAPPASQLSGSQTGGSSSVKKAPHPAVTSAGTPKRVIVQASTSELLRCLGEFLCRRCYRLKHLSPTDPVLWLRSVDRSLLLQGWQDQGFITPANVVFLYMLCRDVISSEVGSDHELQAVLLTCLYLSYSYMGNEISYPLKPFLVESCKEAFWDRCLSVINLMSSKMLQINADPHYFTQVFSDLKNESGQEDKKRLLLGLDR

Compound	IC50 [1] [nM]	IC50 [3] [nM]	residual activity [4] [%]	residual activity [5] [%]	also measured
COc1ccc2c(c1)C(=O)C(c1[nH]c3ccccc3c1O)=N2	> 100000	> 100000	–	–	IC50 [2]: > 100000 nM
Cc1ccc2c(c1)C(=O)C(c1c(O)[nH]c3ccccc13)=N2	1900	550	–	–	–
Cc1ccc2[nH]c(O)c(C3=Nc4ccccc4C3=O)c2c1	5000	800	–	–	–
O=C1/C(=C2\Nc3ccccc3C2=O)Nc2ccccc21 [INDIGO]	> 100000	> 100000	–	–	–
O=C1Nc2ccccc2/C1=C1/Nc2ccccc2C1=O [INDIRUBIN]	–	2500	–	–	–
COc1ccc2c(c1)C(=O)C(c1c(O)[nH]c3ccccc13)=N2	1200	600	–	–	IC50 [2]: 2100 nM
COc1ccc2c(c1)C(=O)C(c1[nH]c3ccc(OC)cc3c1O)=N2	26000	6000	–	–	IC50 [2]: 1200 nM
COc1ccc2[nH]ccc2c1	–	–	3	3	residual activity [11]: 55%; residual activity [7]: 87%
COc1ccc2c(c1)C(=O)C(c1c(O)[nH]c3ccc(OC)cc13)=N2	800	200	–	–	IC50 [2]: 400 nM

Continued, in another order:

IC50 [1] [nM]	IC50 [3] [nM]	residual activity [4] [%]	residual activity [5] [%]	Compound	also measured
–	–	103	89	c1cnc2[nH]ccc2c1	–
–	–	56	–	Brc1ccc2[nH]ccc2c1	residual activity [6]: 22%; residual activity [7]: 44%; residual activity [8]: 25%
–	–	97	87	Fc1ccc2cc[nH]c2c1	–
1200	800	–	–	COc1ccc2[nH]c(O)c(C3=Nc4ccccc4C3=O)c2c1	IC50 [2]: 1500 nM
–	–	99	71	COC(=O)c1ccc2[nH]ccc2c1	–
–	–	73	42	Nc1ccc2[nH]ccc2c1	–
–	–	82	–	Clc1cccc2cc[nH]c12	residual activity [8]: 110%
–	–	19	15	Cc1ccc2[nH]ccc2c1	residual activity [9]: 89%; residual activity [10]: 45%
–	–	80	62	COc1cc2cc[nH]c2cc1OC	–
–	–	81	76	c1ccc2[nH]ccc2c1	residual activity [9]: 78%; residual activity [10]: 68%
–	–	107	–	O=[N+]([O-])c1ccc2cc[nH]c2c1	residual activity ([10]; in the assay text read “cytochrome P450 2A6 L240C/N297Q mutant” for “wild-type cytochrome P450 2A6”): 63%
–	–	90	59	Cc1cccc2cc[nH]c12	–
